Like-named read-outs stand apart in the source and are kept apart here.
Legend:
[1] = PET imaging of 89Zr tracer, 17 MBq/kg; type: in vivo, rat
Summary of the method: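 Sprague–Dawley rats (200–300 g) received the 89Zr tracer (formulated at 5 MBq/nmol) i.v. or s.c. at 17 MBq/kg (3 nmol/kg). They were PET-imaged under 2–3% isoflurane/O2 at 4, 8, 24, 72 and 168 h, with a 350–650 keV window. Scans ran 15 min (4, 8 h), 20 min (24 h), 30 min (72 h) and 60 min (168 h), followed by a 323 s Co-57 transmission scan for attenuation correction. Images were decay-corrected to injection and reported as %ID/g.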

[2] = type: in vivo; conditions: rat, plasma, iv, 20 nmol/kg
Summary of the method: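 Sprague–Dawley rats (200–300 g) were dosed at 20 nmol/kg i.v. or s.c. Blood (200 µL) was drawn at 2, 6, 10, 24, 30 and 48 h, processed to plasma, extracted and analysed by UPLC-MS. Quantification used a calibration curve from spiked plasma, and parameters came from non-compartmental analysis. Groups were n = 4 for s.c., and n = 3 or 1 for i.v.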

[3] = in rats; cited from earlier work
[4] = after i.v. administration; cited from earlier work

For `CC[C@H](C)[C@H](NC(=O)[C@H](Cc1ccccc1)NC(=O)[C@H](CCC(=O)O)NC(=O)[C@H](CCCNC(=N)N)NC(=O)[C@H](C)NC(=O)[C@H](C)NC(=O)[C@H](CCC(N)=O)NC(=O)[C@H](CCC(=O)O)NC(=O)[C@H](CCC(=O)O)NC(=O)[C@H](CC(C)C)NC(=O)[C@H](Cc1ccc(O)cc1)NC(=O)[C@H](CO)NC(=O)[C@H](CO)NC(=O)[C@@H](NC(=O)[C@H](CC(=O)O)NC(=O)[C@H](CO)NC(=O)[C@@H](NC(=O)[C@H](Cc1ccccc1)NC(=O)[C@@H](NC(=O)CNC(=O)[C@H](CCC(=O)O)NC(=O)[C@H](C)NC(=O)CCc1c[nH]cn1)[C@@H](C)O)[C@@H](C)O)C(C)C)C(=O)N[C@@H](C)C(=O)N[C@@H](Cc1c[nH]c2ccccc12)C(=O)N[C@@H](CC(C)C)C(=O)N[C@H](C(=O)N[C@@H](CCCNC(=N)N)C(=O)NCC(=O)N[C@@H](CCCNC(=N)N)C(=O)N[C@@H](CCCCNC(=O)COCCOCCNC(=O)COCCOCCNC(=O)CC[C@H](NC(=O)CCCCCCCCCCCCCCCCC(=O)O)C(=O)O)C(=O)NCC(=O)NCC(=O)N[C@@H](CO)C(=O)N[C@@H](CCCCNc1c(NCCCCCN(O)C(=O)CCC(=O)NCCCCCN(O)C(=O)CCC(=O)NCCCCCN(O)C(C)=O)c(=O)c1=O)C(=O)O)C(C)C` [[89Zr]2, metal not drawn], the “initial dose trapped in the subcutis” value ([1]; PET, s.c., after 168 h) was 10% and the tissue uptake at 168 h ([1]; rat, kidney, iv, 3 nmol/kg, total radioactivity) was roughly 7 %ID/g.

For `CC[C@H](C)[C@H](NC(=O)[C@H](Cc1ccccc1)NC(=O)[C@H](CCC(=O)O)NC(=O)[C@H](CCCNC(=N)N)NC(=O)[C@H](C)NC(=O)[C@H](C)NC(=O)[C@H](CCC(N)=O)NC(=O)[C@H](CCC(=O)O)NC(=O)[C@H](CCC(=O)O)NC(=O)[C@H](CC(C)C)NC(=O)[C@H](Cc1ccc(O)cc1)NC(=O)[C@H](CO)NC(=O)[C@H](CO)NC(=O)[C@@H](NC(=O)[C@H](CC(=O)O)NC(=O)[C@H](CO)NC(=O)[C@@H](NC(=O)[C@H](Cc1ccccc1)NC(=O)[C@@H](NC(=O)CNC(=O)[C@H](CCC(=O)O)NC(=O)[C@H](C)NC(=O)CCc1c[nH]cn1)[C@@H](C)O)[C@@H](C)O)C(C)C)C(=O)N[C@@H](C)C(=O)N[C@@H](Cc1c[nH]c2ccccc12)C(=O)N[C@@H](CC(C)C)C(=O)N[C@H](C(=O)N[C@@H](CCCNC(=N)N)C(=O)NCC(=O)N[C@@H](CCCNC(=N)N)C(=O)N[C@@H](CCCCNC(=O)COCCOCCNC(=O)COCCOCCNC(=O)CC[C@H](NC(=O)CCCCCCCCCCCCCCCCC(=O)O)C(=O)O)C(=O)NCC(=O)NCC(=O)N[C@@H](CO)C(=O)N[C@@H](CCCCNc1c(NCCCCCN(O)C(=O)CCC(=O)NCCCCCN(O)C(=O)CCC(=O)NCCCCCN(O)C(C)=O)c(=O)c1=O)C(=O)O)C(C)C` [compound 2], the half-life [2] was 8.4 h.

In the case of semaglutide, the plasma metabolite exposures [3] is given as 1–7% and the half-life [4] is given as 7 to 12 h.

Source: publication PMC9380726 (ACS Pharmacology & Translational Science, 2022)
